Laboratory results as given in ChEMBL document CHEMBL1287748, “Design, synthesis and in vitro antimalarial evaluation of triazole-linked chalcone and dienone hybrid compounds” (Bioorg Med Chem, 2010).
pIC50: −log10 of the molar value.

What was measured:
[1] = system: Plasmodium falciparum; assay: Antimalarial activity against chloroquine-resistant Plasmodium falciparum W2 after 48 hrs by FACS analysis in presence of 10 % human serum; type: functional, organism-based; details: W2, 48 h
Summary of the method: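 W2 parasites grown in standard medium containing 10% human serum. Growth inhibition assay as in earlier published work, with parasite development scored by flow cytometry (FACS).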

[2] = system: Plasmodium falciparum; assay: Antimalarial activity against chloroquine-resistant Plasmodium falciparum Dd2 after 48 hrs; type: functional, organism-based; details: Dd2, 48 h
Summary of the method: (§1)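 P. falciparum asexual culture in RPMI 1640 with glucose, HEPES, hypoxanthine, 5% Albumax, bicarbonate and gentamicin, sorbitol-synchronized at ring stage when needed. DMSO stocks serially diluted twofold in medium and added to parasitized erythrocytes at 2% hematocrit. Incubation 48 h at 37 °C under 3% O2/4% CO2/93% N2. pLDH read-out with Malstat plus NBT/PES at 620 nm. Runs in duplicate on two occasions; IC50 fitted from dose–response curves.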

[3] = system: Plasmodium falciparum; assay: Antimalarial activity against chloroquine-sensitive Plasmodium falciparum D10 after 48 hrs; type: functional, organism-based; details: D10, 48 h; summary of the method: as §1
[4] = Inhibition of beta-hematin formation assessed as equivalents of drug relative to hematin; type: functional
Summary of the method: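 Colorimetric assay quantifying a compound's inhibition of the conversion of hematin to beta-hematin. IC50 is expressed in equivalents of compound relative to hematin.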

Structure (SMILES) | pIC50 [1] | pIC50 [2] | pIC50 [3] | IC50 [4]
C#CCOc1ccc(/C=C/C(C)=O)cc1OC | < 4.70 | 5.12 | 5.01 | 
COc1ccc(C(=O)/C=C/c2ccc(OCc3cn([C@H]4C[C@H](n5cc(C)c(=O)[nH]c5=O)O[C@@H]4CO)nn3)c(OC)c2)cc1 | 5.10 | 5.21 | 5.54 | 
COc1ccc(C(=O)/C=C/c2ccc(OCc3cn([C@H]4C[C@H](n5cc(C)c(=O)[nH]c5=O)O[C@@H]4CO)nn3)c(OC)c2)c(OC)c1 | 5.27 | 5.36 | 5.82 | 
COc1cc(/C=C/C(=O)c2ccc(OC)c(OC)c2OC)ccc1OCc1cn([C@H]2C[C@H](n3cc(C)c(=O)[nH]c3=O)O[C@@H]2CO)nn1 | 5.27 | 5.43 | 5.48 | 
COc1cc(/C=C/C(=O)c2ccc(OC)c(OC)c2OC)ccc1OCc1cn(-c2ccnc3cc(Cl)ccc23)nn1 | 6.22 | 6.40 | 6.40 | 0.2 equiv
COc1ccc(/C=C/C(=O)c2ccc(OCc3cn([C@H]4C[C@H](n5cc(C)c(=O)[nH]c5=O)O[C@@H]4CO)nn3)c(OC)c2)c(OC)c1 | 5.05 | 4.93 | 4.99 | 
COc1cc(C(=O)/C=C/c2ccc(OC)c(OC)c2OC)ccc1OCc1cn([C@H]2C[C@H](n3cc(C)c(=O)[nH]c3=O)O[C@@H]2CO)nn1 | 5.15 | 5.42 | 5.27 | 
COc1cc(C(=O)/C=C/c2ccc(Cl)cc2Cl)ccc1OCc1cn([C@H]2C[C@H](n3cc(C)c(=O)[nH]c3=O)O[C@@H]2CO)nn1 | 5.08 | 5.72 | 5.43 | 
COc1cc(C(=O)/C=C/c2ccc(F)cc2)ccc1OCc1cn([C@H]2C[C@H](n3cc(C)c(=O)[nH]c3=O)O[C@@H]2CO)nn1 | 5.18 | 5.21 | 5.14 | 
COc1cc(C(=O)/C=C/c2ccc(F)cc2F)ccc1OCc1cn([C@H]2C[C@H](n3cc(C)c(=O)[nH]c3=O)O[C@@H]2CO)nn1 | 5.15 | 5.32 | 5.41 | 
COc1cc(C(=O)/C=C/c2ccc(OC)c(OC)c2OC)ccc1OCc1cn(-c2ccnc3cc(Cl)ccc23)nn1 | 6.30 | 6.52 | 6.52 | 4.1 equiv
COc1ccc(/C=C/C(=O)/C=C/c2ccc(OCc3cn([C@H]4C[C@H](n5cc(C)c(=O)[nH]c5=O)O[C@@H]4CO)nn3)c(OC)c2)cc1 | 4.74 | 5.82 | 5.55 | 
COc1ccc(/C=C/C(=O)/C=C/c2ccc(OCc3cn([C@H]4C[C@H](n5cc(C)c(=O)[nH]c5=O)O[C@@H]4CO)nn3)c(OC)c2)c(OC)c1 | 4.84 | 5.92 | 5.89 | 
COc1cc(/C=C/C(=O)/C=C/c2ccc(OC)c(OC)c2OC)ccc1OCc1cn([C@H]2C[C@H](n3cc(C)c(=O)[nH]c3=O)O[C@@H]2CO)nn1 | 5.08 | 5.62 | 5.89 | 
COc1cc(/C=C/C(=O)/C=C/c2ccc(Cl)cc2Cl)ccc1OCc1cn([C@H]2C[C@H](n3cc(C)c(=O)[nH]c3=O)O[C@@H]2CO)nn1 | 5.04 | 5.77 | 5.85 | 
COc1cc(/C=C/C(=O)/C=C/c2ccc(F)cc2)ccc1OCc1cn([C@H]2C[C@H](n3cc(C)c(=O)[nH]c3=O)O[C@@H]2CO)nn1 |  | 5.59 | 5.77 | 
COc1cc(/C=C/C(=O)/C=C/c2ccc(F)cc2F)ccc1OCc1cn([C@H]2C[C@H](n3cc(C)c(=O)[nH]c3=O)O[C@@H]2CO)nn1 | 4.91 | 5.77 | 5.85 | 
COc1ccc(/C=C/C(=O)/C=C/c2ccc(OCc3cn(-c4ccnc5cc(Cl)ccc45)nn3)c(OC)c2)c(OC)c1 | < 4.70 | 5.19 | 5.29 | 
COc1cc(/C=C/C(=O)/C=C/c2ccc(OC)c(OC)c2OC)ccc1OCc1cn(-c2ccnc3cc(Cl)ccc23)nn1 | 4.73 | 5.68 | 5.60 | 
COc1cc(/C=C/C(C)=O)ccc1OCc1cn(-c2ccnc3cc(Cl)ccc23)nn1 |  | 6.15 | 6.10 | 
COc1ccc(/C=C/C(=O)/C=C/c2ccc(OCc3cn(-c4ccnc5cc(Cl)ccc45)nn3)c(OC)c2)cc1 | 5.28 | 5.68 | 5.52 | 
COc1cc(/C=C/C(=O)/C=C/c2ccc(Cl)cc2Cl)ccc1OCc1cn(-c2ccnc3cc(Cl)ccc23)nn1 | < 4.70 | 4.77 | 4.72 | 
COc1cc(/C=C/C(=O)/C=C/c2ccc(F)cc2)ccc1OCc1cn(-c2ccnc3cc(Cl)ccc23)nn1 | < 4.70 | 5.03 | 5.03 | 
COc1cc(/C=C/C(=O)/C=C/c2ccc(F)cc2F)ccc1OCc1cn(-c2ccnc3cc(Cl)ccc23)nn1 | < 4.70 | 5.19 | 4.99 | 
Clc1ccc2c(-n3cc(COc4ccccc4)nn3)ccnc2c1 |  | < 4.70 | < 4.70 | 

Structure (SMILES) | pIC50 [1] | pIC50 [2] | pIC50 [3] | IC50 [4]
COc1cc(C=O)ccc1OCc1cn(-c2ccnc3cc(Cl)ccc23)nn1 |  | < 4.70 | < 4.70 | 
C#CCOc1ccc(C(=O)/C=C/c2ccc(Cl)cc2Cl)cc1OC | 5.30 | 5.55 | 5.48 | 
C#CCOc1ccc(C(=O)/C=C/c2ccc(F)cc2)cc1OC | < 4.70 | 5.11 | 5.14 | 
C#CCOc1ccc(C(=O)/C=C/c2ccc(F)cc2F)cc1OC | 5.03 | 5.28 | < 4.70 | 
C#CCOc1ccc(/C=C/C(=O)/C=C/c2ccc(OC)cc2)cc1OC | < 4.70 | 4.97 | 4.93 | 
C#CCOc1ccc(/C=C/C(=O)/C=C/c2ccc(OC)cc2OC)cc1OC | 4.72 | 5.40 | 5.27 | 
C#CCOc1ccc(/C=C/C(=O)/C=C/c2ccc(OC)c(OC)c2OC)cc1OC | 5.04 | 5.85 | 6.05 | 
C#CCOc1ccc(/C=C/C(=O)/C=C/c2ccc(Cl)cc2Cl)cc1OC | < 4.70 | 5.05 | 5.04 | 
C#CCOc1ccc(/C=C/C(=O)/C=C/c2ccc(F)cc2)cc1OC | 4.67 | 5.19 | 5.01 | 
C#CCOc1ccc(/C=C/C(=O)/C=C/c2ccc(F)cc2F)cc1OC | < 4.70 | 5.03 | 4.92 | 
COc1ccc(C(=O)/C=C/c2ccc(OCc3cn(-c4ccnc5cc(Cl)ccc45)nn3)c(OC)c2)cc1 | 5.30 | 5.66 | 6.22 | 
COc1ccc(C(=O)/C=C/c2ccc(OCc3cn(-c4ccnc5cc(Cl)ccc45)nn3)c(OC)c2)c(OC)c1 | 7.05 | 7.15 | 7.40 | 1.6 equiv
COc1ccc(/C=C/C(=O)c2ccc(OCc3cn(-c4ccnc5cc(Cl)ccc45)nn3)c(OC)c2)c(OC)c1 | 5.18 | 4.93 | 5.28 | Not Active
COc1cc(C(=O)/C=C/c2ccc(Cl)cc2Cl)ccc1OCc1cn(-c2ccnc3cc(Cl)ccc23)nn1 | 4.94 | 5.72 | 5.22 | 
COc1cc(C(=O)/C=C/c2ccc(F)cc2)ccc1OCc1cn(-c2ccnc3cc(Cl)ccc23)nn1 | 5.16 | 5.80 | 5.13 | 4.8 equiv
COc1cc(C(=O)/C=C/c2ccc(F)cc2F)ccc1OCc1cn(-c2ccnc3cc(Cl)ccc23)nn1 | 4.97 | 5.68 | 5.39 | 1.6 equiv
COc1cc(/C=C/C(C)=O)ccc1OCc1cn([C@H]2C[C@H](n3cc(C)c(=O)[nH]c3=O)O[C@@H]2CO)nn1 |  | 4.79 | 4.92 | 
[N-]=[N+]=Nc1ccnc2cc(Cl)ccc12 | < 4.70 | < 4.70 | < 4.70 | 
C#CCOc1ccc(/C=C/C(=O)c2ccc(OC)cc2OC)cc1OC |  | 5.37 |  | 0.5 equiv
C#CCOc1ccc(/C=C/C(=O)c2ccc(OC)cc2)cc1OC |  | 4.87 |  | 
C#CCOc1ccc(/C=C/C(=O)c2ccc(OC)c(OC)c2OC)cc1OC |  | 5.55 |  | 
C#CCOc1ccc(C(=O)/C=C/c2ccc(OC)c(OC)c2OC)cc1OC |  | 5.62 |  | 
C#CCOc1ccc(C(=O)/C=C/c2ccc(OC)cc2OC)cc1OC |  | 4.84 | < 4.70 | 
CCN(CC)CCCC(C)Nc1ccnc2cc(Cl)ccc12 (stereo unspecified) [CHLOROQUINE] |  |  |  | 1.91 equiv
Cc1cn([C@H]2C[C@H](N=[N+]=[N-])[C@@H](CO)O2)c(=O)[nH]c1=O [ZIDOVUDINE] | < 4.70 | < 4.70 | < 4.70 | 
